ChEMBL document CHEMBL1154375, “Novel dehydroepiandrosterone derivatives with antiapoptotic, neuroprotective activity” (J Med Chem, 2009)
Active and inactive are the calls of the source. The rule behind the calls is not given here.

Legend:
PC-12 [1] = assay: Neuroprotective activity in rat PC12 cells assessed as inhibition of serum deprivation-induced apoptosis at 100 nM after 24 hrs by APO Percentage apoptosis assay; type: functional, cell-based
Method in brief: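 PC12 cells cultured 24 h in serum-free medium with BSA and 10 nM haloperidol plus 100 nM steroid. Apoptotic cells stained with APOPercentage dye, dye released and read at 550 nm (reference 620 nm); expressed relative to serum-free control; at least four experiments in triplicate.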

PC-12 [2] = assay: Cytotoxicity against rat PC12 cells at 0.1 to 10 uM after 24 to 72 hrs by MTT assay; type: cell-based; conditions: pc-12, 10 µM
Method in brief: (§1)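 Seeded at 2×10^4 cells/mL in serum-containing medium (PC12: RPMI 1640, 10% horse serum, 5% FBS; HEK293 and HT22: DMEM, 10% FBS) for 24 h, then 0.1, 1 or 10 μM compound for 24, 48 or 72 h. MTT 5 mg/mL, 4 h, 37 °C; DMSO-dissolved formazan read at 570 nm; % of untreated control; three replicates, three experiments.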

[3] = Displacement of [3H]DHEA from DHEA-binding site in rat PC12 cell membranes by […] counting; set-up: species or system Membrane; conditions: pc-12
PC-12 [4] = assay: Induction of dopamine release in rat PC12 cells at 10 nM after 24 hrs mins by radioimmunoassay; type: functional, cell-based
Method in brief: (§2)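 PC12 cells at 10^6/well on poly(L-lysine) exposed to 10 nM steroid in serum-free medium for 5–30 min or 3–48 h; 1 mL supernatant acidified with 0.1 M HCl; dopamine measured by 125I radioimmunoassay after COMT conversion to 3-methoxytyramine and acylation. Expressed as % of untreated cells; four independent experiments.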

PC-12 [5] = assay: Neuroprotective activity in rat PC12 cells assessed as inhibition of serum deprivation-induced apoptosis after 24 hrs by FACS flow cytometry; type: functional, cell-based
Method in brief: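 PC12 cells (10^6/well) 24 h in serum-free medium with BSA plus 100 nM steroid; stained with 2 μg/mL annexin V-FITC (10 min, dark, HEPES/CaCl2 buffer pH 7.4) and propidium iodide, analysed by flow cytometry within 20 min, 10000 cells per treatment; at least four experiments in triplicate.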

HEK293 = assay: Cytotoxicity against HEK293 cells at 0.1 to 10 uM after 24 to 72 hrs by MTT assay; type: cell-based; conditions: human, hek293, 10 µM; method in brief: as §1
PC-12 [6] = assay: Induction of dopamine release in rat PC12 cells at 10 nM after 10 mins by radioimmunoassay relative to control; type: functional; method in brief: as §2
PC-12 [7] = assay: Neuroprotective activity in rat PC12 cells assessed as inhibition of serum deprivation-induced apoptosis after 24 hrs by APO Percentage apoptosis assay; type: functional, cell-based; conditions: PC-12, 24 h
[8] = Cytotoxicity against mouse HT22 cells at 0.1 to 10 uM after 24 to 72 hrs by MTT assay; type: cell-based; conditions: ht-22, 10 µM; method in brief: as §1
[9] = target: Estrogen receptor beta (Homo sapiens) (UniProt Q92731); assay: Antagonist activity at ERbeta in HEK293 cells assessed as inhibition of ERE-dependent luciferase expression at 1 uM relative to ICI-182780; type: functional, cell-based; set-up: scale not given: the % may be the effect or the level left
PC-12 [10] = assay: Neuroprotective activity against serum deprivation-induced apoptosis in rat PC12 cells assessed as increase in antiapoptotic protein Bcl-XL levels at 10 nM after 12 hrs by Western blot; type: functional, cell-based
Method in brief: (§3)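 PC12 cells cultured 12 h in serum-free medium (0.1% BSA, 10 nM haloperidol) with 10 nM steroid; total protein extracts Western blotted for Bcl-2 or Bcl-xL, band intensity by densitometry normalized to actin; % of control; three independent experiments.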

PC-12 [11] = assay: Neuroprotective activity against serum deprivation-induced apoptosis in rat PC12 cells assessed as increase in antiapoptotic protein Bcl2 levels at 10 nM after 12 hrs by Western blot; type: functional, cell-based; method in brief: as §3
PC-12 [12] = assay: Induction of tyrosine hydroxylase mRNA expression in rat PC12 cells at 10 nM after 6 hrs mins by RT-PCR; type: functional, cell-based
Method in brief: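 PC12 cells incubated 6 h with 10 nM steroid; TH mRNA measured by RT-PCR, 33 cycles, 368 bp product on 2% agarose gel, normalized to GAPDH mRNA.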

MCF7 = assay: Induction of human MCF7 cells growth containing endogenous ERalpha receptor at 1 uM by MTT assay relative to estradiol; type: functional
Method in brief: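 Breast cancer cells at 8000/well in phenol red-free MEM, 1 μg/mL insulin, 5% charcoal-stripped FBS; after 72 h, 96 h exposure; MTT formazan at 550 nm.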

[13] = target: T1, Estrogen receptor (Homo sapiens) (UniProt P03372); assay: Agonist activity at estrogen receptor in human Ishikawa cells assessed as induction of ERE-dependent alkaline phosphatase level at 1 uM relative to estradiol; type: functional, cell-based
T1 sequence (whole entry): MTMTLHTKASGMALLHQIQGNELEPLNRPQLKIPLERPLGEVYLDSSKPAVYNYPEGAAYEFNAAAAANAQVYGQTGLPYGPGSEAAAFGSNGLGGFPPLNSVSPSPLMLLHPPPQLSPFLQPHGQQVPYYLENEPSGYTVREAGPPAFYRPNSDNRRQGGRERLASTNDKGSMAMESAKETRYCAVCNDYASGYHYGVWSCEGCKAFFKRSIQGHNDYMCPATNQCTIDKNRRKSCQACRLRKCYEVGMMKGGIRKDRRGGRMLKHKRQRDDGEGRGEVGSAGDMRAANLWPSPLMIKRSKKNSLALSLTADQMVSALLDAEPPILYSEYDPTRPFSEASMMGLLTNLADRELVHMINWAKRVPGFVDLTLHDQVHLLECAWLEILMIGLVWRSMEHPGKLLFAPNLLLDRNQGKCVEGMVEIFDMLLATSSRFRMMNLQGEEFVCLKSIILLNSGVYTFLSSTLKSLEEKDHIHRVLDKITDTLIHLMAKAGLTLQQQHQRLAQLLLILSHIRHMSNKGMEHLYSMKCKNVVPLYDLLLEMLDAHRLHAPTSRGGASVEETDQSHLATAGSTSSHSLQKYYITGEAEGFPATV

[14] = target: T1, Estrogen receptor (Homo sapiens); assay: Antagonist activity at estrogen receptor in human Ishikawa cells assessed as inhibition of ERE-dependent alkaline phosphatase levels at 1 uM relative to ICI-182780; type: functional, cell-based; set-up: scale not given: the % may be the effect or the level left
[15] = target: T1, Estrogen receptor (Homo sapiens); assay: Antagonist activity at ERalpha in human MCF7:D5L cells assessed as inhibition of ERE-dependent luciferase expression at 1 uM relative to ICI-182780; type: functional, cell-based
Ishikawa = assay: Induction of human Ishikawa cells growth containing endogenous ERalpha receptor at 1 uM by MTT assay relative to estradiol; type: functional, cell-based
Method in brief: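 Endometrial cells at 8000/well in phenol red-free MEM, 1 μg/mL insulin, 5% charcoal-stripped FBS; compound added 24 h after plating, 96 h exposure; MTT at 550 nm.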

LNCaP = assay: Induction of human LNCAP cells growth containing endogenous […] receptor at 1 uM by MTT assay relative to estradiol; type: functional, cell-based
Method in brief: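 Prostate cells at 5000/well on polylysine-coated wells in phenol red-free RPMI with 10% charcoal-stripped FBS; after 72 h, 96 h exposure; MTT at 550 nm.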

[16] = target: T1, Estrogen receptor (Homo sapiens); assay: Agonist activity at ERalpha in human MCF7:D5L cells assessed as induction of ERE-dependent luciferase expression at 1 uM relative to estradiol; type: functional, cell-based
[17] = target: Estrogen receptor beta (Homo sapiens) (UniProt Q92731); assay: Agonist activity at ERbeta in HEK293 cells assessed as induction of ERE-dependent luciferase expression at 1 uM relative to estradiol; type: functional, cell-based

Chain of Estrogen receptor beta (Homo sapiens) (Q92731 whole entry): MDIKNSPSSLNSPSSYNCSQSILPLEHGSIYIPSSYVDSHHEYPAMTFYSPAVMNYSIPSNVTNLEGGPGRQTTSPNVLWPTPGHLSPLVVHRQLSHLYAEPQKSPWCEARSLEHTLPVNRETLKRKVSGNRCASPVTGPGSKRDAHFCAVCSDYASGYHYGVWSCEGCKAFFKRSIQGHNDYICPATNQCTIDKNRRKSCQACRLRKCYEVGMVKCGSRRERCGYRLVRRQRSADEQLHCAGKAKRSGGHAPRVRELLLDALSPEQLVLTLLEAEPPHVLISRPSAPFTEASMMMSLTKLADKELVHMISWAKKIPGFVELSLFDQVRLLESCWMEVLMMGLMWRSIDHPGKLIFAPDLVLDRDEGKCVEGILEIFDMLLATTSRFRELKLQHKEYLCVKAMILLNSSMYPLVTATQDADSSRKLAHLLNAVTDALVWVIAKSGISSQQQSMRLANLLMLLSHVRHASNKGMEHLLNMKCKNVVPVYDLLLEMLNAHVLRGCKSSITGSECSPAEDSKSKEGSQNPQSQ

## C[C@@]1(O)CC[C@@]2(C)C(=CC[C@@H]3[C@@H]2CC[C@]2(C)C(=O)CC[C@@H]32)C1
PC-12 [1]
  inhibition: inactive

## C[C@]12CC[C@H](O)CC1=CC[C@@H]1[C@@H]2CC[C@@]2(C)[C@H]1CC[C@@]21CO1
PC-12 [2]
  Activity: Non-toxic
[3]
  IC50: 0.04 nM
PC-12 [4]
  Activity: Active
PC-12 [5]
  Activity: Active
HEK293
  Activity: Non-toxic
PC-12 [6]
  fold change (FC): 2
PC-12 [7]
  IC50: 0.19 nM
[8]
  Activity: Non-toxic
[9]
  Activity: inactive
PC-12 [10]
  Activity: Active
PC-12 [11]
  Activity: Active
PC-12 [12]
  Activity: Active
MCF7
  Activity: 33%
[13]
  Activity: 22%
[14]
  Activity: inactive
[15]
  Activity: inactive
Ishikawa
  Activity: inactive
LNCaP
  Activity: inactive
[16]
  Activity: 29%
[17]
  Activity: inactive

## C[C@]12CC[C@H](O)CC1=CC[C@@H]1[C@@H]2CC[C@]2(C)C(=O)CC[C@@H]12 [PRASTERONE]
[3]
  IC50: 1.65 nM
PC-12 [7]
  IC50: 0.29 nM

## C[C@]12CC[C@H](O)CC1=CC[C@@H]1[C@@H]2CC[C@@]2(C)[C@H]1CC[C@]21O[C@@H]1CO
PC-12 [2]
  Activity: Non-toxic
[3]
  IC50: 18.6 nM
PC-12 [4]
  Activity: Active
PC-12 [5]
  Activity: Active
HEK293
  Activity: Non-toxic
PC-12 [6]
  fold change (FC): 2
PC-12 [7]
  IC50: 6.4 nM
[8]
  Activity: Non-toxic
[9]
  Activity: 31%
PC-12 [10]
  Activity: Active
PC-12 [11]
  Activity: Active
PC-12 [12]
  Activity: Active
MCF7
  Activity: inactive
[13]
  Activity: inactive
[14]
  Activity: 24%
[15]
  Activity: inactive
Ishikawa
  Activity: inactive
LNCaP
  Activity: inactive
[16]
  Activity: inactive
[17]
  Activity: inactive

## C[C@]1(O)CC[C@@]2(C)C(=CC[C@@H]3[C@@H]2CC[C@]2(C)C(=O)CC[C@@H]32)C1
PC-12 [1]
  inhibition: inactive

## C[C@]12CC[C@@](O)(CC#N)CC1=CC[C@@H]1[C@@H]2CC[C@]2(C)C(=O)CC[C@@H]12
PC-12 [1]
  inhibition: inactive

## CO[C@H]1CC[C@H]2[C@@H]3CC=C4C[C@@H](O)CC[C@]4(C)[C@H]3CC[C@]12C
PC-12 [1]
  inhibition: inactive

## CCCC[C@@]1(O)CC[C@@]2(C)C(=CC[C@@H]3[C@@H]2CC[C@]2(C)C(=O)CC[C@@H]32)C1
PC-12 [1]
  inhibition: inactive

## C[C@]12CC[C@H](O)CC1=CC[C@@H]1[C@@H]2CC[C@@]2(C)[C@H]1CC[C@]21O[C@H]1CO
PC-12 [2]
  Activity: Non-toxic
[3]
  IC50: 0.11 nM
PC-12 [5]
  Activity: Active
HEK293
  Activity: Non-toxic
PC-12 [7]
  IC50: 99 nM
[8]
  Activity: Non-toxic
[9]
  Activity: inactive
PC-12 [10]
  Activity: Active
PC-12 [11]
  Activity: Active
MCF7
  Activity: inactive
[13]
  Activity: inactive
[14]
  Activity: inactive
[15]
  Activity: inactive
Ishikawa
  Activity: inactive
LNCaP
  Activity: inactive
[16]
  Activity: inactive
[17]
  Activity: inactive

## COC[C@]1(O)CC[C@@]2(C)C(=CC[C@@H]3[C@@H]2CC[C@]2(C)C(=O)CC[C@@H]32)C1
PC-12 [1]
  inhibition: inactive

## C[C@]12CC[C@@](O)(CN=[N+]=[N-])CC1=CC[C@@H]1[C@@H]2CC[C@]2(C)C(=O)CC[C@@H]12
PC-12 [1]
  inhibition: inactive
